Results: PMC3064798 (Nucleic Acids Research, 2011)
Entries after “also recorded” stand apart in the source; their conditions may differ.

How the values were obtained:
Test in all cases: PEP
Assay type in all cases: biochemical
TaqFS polymerase = TaqFS polymerase (Thermus aquaticus, UniProt P19821, F667Y/G46D); conditions: for IC50 values (activity in words): TaqFS, Not Active = no visible +1 band in 377 gel image at 100 μM
Method in brief: (§1)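 Polymerase end-point assay for single-base incorporation. 5 nM BODIPY-FL-labelled primer-1 was hybridised to 40 nM oligoTemplate-4, with the interrogation base complementary to dU. Absence of a +1 band on the 377 gel image at 100 μM counts as not active. IC50 was averaged from triplicates ± 1 SD. Incorporation bias is the analog IC50 divided by the natural-nucleotide (HOMedUTP) IC50.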

Therminator polymerase = target: T1, Therminator polymerase (Thermococcus sp., UniProt Q56366, A485L/D141A/E143A); conditions: for Incorporation bias (analog IC50/HOMedUTP IC50): Therminator
T1 sequence (Q56366 1-775 D141A/E143A/A485L): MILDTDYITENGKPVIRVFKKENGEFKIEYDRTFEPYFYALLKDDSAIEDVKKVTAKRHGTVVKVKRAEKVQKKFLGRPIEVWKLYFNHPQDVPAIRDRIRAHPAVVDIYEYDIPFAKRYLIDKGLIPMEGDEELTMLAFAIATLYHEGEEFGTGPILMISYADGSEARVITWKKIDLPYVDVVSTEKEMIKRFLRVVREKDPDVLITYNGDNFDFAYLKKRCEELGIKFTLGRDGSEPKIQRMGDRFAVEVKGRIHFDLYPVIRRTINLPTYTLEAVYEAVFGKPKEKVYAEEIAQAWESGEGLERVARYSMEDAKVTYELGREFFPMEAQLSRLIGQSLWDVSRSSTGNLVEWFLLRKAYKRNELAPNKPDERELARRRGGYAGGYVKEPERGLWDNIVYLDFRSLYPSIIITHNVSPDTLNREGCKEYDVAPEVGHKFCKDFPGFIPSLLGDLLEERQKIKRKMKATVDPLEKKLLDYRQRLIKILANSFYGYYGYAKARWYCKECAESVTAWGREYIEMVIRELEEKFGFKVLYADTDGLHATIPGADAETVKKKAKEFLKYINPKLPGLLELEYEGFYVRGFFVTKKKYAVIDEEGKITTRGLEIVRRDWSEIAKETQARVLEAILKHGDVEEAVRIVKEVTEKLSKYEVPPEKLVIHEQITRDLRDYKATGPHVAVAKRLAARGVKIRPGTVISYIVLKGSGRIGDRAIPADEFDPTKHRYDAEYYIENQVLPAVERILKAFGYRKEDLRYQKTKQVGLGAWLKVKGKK
Method in brief: as §1

Bst polymerase = target: T2, Bst polymerase (Geobacillus stearothermophilus, UniProt P52026)
T2 sequence (P52026 1-876): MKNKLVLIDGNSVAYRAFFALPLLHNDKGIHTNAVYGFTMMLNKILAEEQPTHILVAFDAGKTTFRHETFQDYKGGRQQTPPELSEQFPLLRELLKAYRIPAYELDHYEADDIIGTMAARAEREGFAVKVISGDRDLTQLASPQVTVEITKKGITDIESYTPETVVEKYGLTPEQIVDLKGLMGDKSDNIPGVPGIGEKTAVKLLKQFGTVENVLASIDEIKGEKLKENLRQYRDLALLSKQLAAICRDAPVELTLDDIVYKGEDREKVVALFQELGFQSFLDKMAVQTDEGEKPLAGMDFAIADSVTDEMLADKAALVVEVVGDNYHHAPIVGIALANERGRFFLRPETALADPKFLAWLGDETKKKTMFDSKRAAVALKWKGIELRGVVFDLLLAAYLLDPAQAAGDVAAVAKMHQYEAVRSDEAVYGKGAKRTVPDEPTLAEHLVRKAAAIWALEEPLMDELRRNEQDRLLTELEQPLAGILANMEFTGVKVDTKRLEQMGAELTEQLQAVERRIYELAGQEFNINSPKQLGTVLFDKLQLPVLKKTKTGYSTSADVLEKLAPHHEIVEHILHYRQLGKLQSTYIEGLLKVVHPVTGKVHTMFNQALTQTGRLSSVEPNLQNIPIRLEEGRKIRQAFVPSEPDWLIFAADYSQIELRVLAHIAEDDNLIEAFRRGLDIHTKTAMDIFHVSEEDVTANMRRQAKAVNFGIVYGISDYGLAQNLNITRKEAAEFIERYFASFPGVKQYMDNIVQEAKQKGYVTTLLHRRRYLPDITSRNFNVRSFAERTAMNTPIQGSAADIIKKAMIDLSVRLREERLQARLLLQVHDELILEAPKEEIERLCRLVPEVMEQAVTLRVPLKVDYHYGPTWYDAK
Method in brief: as §1

[1] = target: T3, DeepVent(exo^−) polymerase (Pyrococcus sp., UniProt Q51334, D141A/DEL493-1029/E143A); conditions: for Incorporation bias (analog IC50/HOMedUTP IC50): DeepVent(exo^−)
T3 sequence (Q51334 with tags, fused parts or gaps D141A/E143A/DEL493-1029): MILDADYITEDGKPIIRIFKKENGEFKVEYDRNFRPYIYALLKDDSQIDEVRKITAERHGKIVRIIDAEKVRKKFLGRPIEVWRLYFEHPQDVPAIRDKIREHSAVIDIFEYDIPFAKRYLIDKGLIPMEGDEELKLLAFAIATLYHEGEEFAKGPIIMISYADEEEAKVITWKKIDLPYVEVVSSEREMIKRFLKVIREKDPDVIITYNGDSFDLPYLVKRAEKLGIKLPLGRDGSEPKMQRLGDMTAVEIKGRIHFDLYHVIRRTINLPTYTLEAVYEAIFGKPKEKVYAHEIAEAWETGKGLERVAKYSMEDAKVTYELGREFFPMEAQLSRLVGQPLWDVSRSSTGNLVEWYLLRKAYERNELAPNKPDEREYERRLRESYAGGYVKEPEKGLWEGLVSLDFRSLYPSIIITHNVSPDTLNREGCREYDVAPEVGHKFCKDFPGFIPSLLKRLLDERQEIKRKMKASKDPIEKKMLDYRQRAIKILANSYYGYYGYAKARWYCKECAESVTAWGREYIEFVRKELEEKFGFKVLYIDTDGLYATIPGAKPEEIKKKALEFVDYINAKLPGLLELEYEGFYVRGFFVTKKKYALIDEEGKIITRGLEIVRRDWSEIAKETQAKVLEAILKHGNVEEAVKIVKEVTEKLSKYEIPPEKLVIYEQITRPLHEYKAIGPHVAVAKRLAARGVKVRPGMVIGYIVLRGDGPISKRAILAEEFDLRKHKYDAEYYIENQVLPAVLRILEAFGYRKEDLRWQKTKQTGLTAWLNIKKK
Method in brief: as §1

Sequence of TaqFS polymerase (P19821 whole entry G46D/F667Y): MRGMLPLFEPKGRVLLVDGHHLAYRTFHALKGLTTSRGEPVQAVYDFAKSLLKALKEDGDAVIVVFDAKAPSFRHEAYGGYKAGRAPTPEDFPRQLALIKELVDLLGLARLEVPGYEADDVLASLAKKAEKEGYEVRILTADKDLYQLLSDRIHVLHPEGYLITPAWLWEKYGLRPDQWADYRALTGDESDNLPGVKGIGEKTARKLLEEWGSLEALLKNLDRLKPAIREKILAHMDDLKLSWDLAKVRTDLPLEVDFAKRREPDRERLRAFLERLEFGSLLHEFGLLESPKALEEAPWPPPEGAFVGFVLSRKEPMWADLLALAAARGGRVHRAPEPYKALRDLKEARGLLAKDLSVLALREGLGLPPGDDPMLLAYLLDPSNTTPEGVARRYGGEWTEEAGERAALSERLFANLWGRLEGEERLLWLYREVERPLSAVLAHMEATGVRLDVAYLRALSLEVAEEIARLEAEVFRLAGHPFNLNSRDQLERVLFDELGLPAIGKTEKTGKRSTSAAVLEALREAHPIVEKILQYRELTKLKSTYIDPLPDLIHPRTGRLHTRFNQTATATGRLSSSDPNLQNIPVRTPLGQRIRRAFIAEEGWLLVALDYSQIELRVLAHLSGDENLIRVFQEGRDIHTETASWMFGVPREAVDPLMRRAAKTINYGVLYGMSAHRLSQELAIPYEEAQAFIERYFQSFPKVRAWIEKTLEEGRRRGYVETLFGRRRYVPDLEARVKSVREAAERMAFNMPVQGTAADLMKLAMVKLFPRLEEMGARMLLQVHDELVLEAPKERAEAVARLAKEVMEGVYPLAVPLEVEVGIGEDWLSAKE

Structure (SMILES) | IC50 values (activity in words) (TaqFS polymerase) | Incorporation bias (analog IC50/HOMedUTP IC50) (Therminator polymerase) | IC50 values (activity in words) (Bst polymerase; Bst, Not Active = no visible +1 band in 377 gel image at 100 μM) | IC50 [1] | Incorporation bias (analog IC50/HOMedUTP IC50) [1] | IC50 (Bst polymerase) | Incorporation bias (analog IC50/HOMedUTP IC50) (Bst polymerase; Bst) | IC50 (TaqFS polymerase) | IC50 (Therminator polymerase)
CC(C)C(OCc1cn([C@H]2C[C@H](O)[C@@H](COP(=O)(O)OP(=O)(O)OP(=O)(O)O)O2)c(=O)[nH]c1=O)c1ccccc1[N+](=O)[O-] (mixture of isomers) [dU.III, 5-[1-(2-Nitrophenyl)-2-methyl-propyloxy]methyl-2'-deoxyuridine-5’-triphosphate] | none of the Family A polymerases showed any activity | 1.4 | none of the Family A polymerases showed any activity; also recorded: Not Active^a | 220 ± 20 nM | 80 |  |  |  | 
CC(OCc1cn([C@H]2C[C@H](O)[C@@H](COP(=O)(O)OP(=O)(O)OP(=O)(O)O)O2)c(=O)[nH]c1=O)c1ccccc1[N+](=O)[O-] (mixture of isomers) [dU.II, 5-[1-(2-Nitrophenyl)ethyloxy]methyl-2'-deoxyuridine-5’-triphosphate] | no activity at all | 1.0 |  | 17 ± 1 nM | 6.3 | 3500 ± 200 nM | 1600 |  | 
O=c1[nH]c(=O)n([C@H]2C[C@H](O)[C@@H](COP(=O)(O)OP(=O)(O)OP(=O)(O)O)O2)cc1COCc1ccccc1[N+](=O)[O-] [dU.I, 5-(2-Nitrobenzyloxy)methyl-2'-deoxyuridine-5’-triphosphate] |  | 1.1 |  | 4.9 ± 1 nM | 1.8 | 98 ± 13 nM | 45 | 25000 nM | 1.8 ± 0.1 nM
